# Data reported in ChEMBL document CHEMBL5647683 (Oncogene, 2008).
# Key:
# A-431 [1] = experiment: Antitumor activity against human A-431 cells xenografted athymic NMRI-nu/nu female mouse as reduction in tumor volume at 2x100 mg/kg, po administered daily for 25 days relative to control; format: functional; settings: dose 100 mg/kg, time 25 day
# How it was run: (§1)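 Female athymic NMRI-nu/nu mice (5–6 weeks, 21–31 g) given 1–5×10⁶ cells into the right flank; MDA-MB-453 tumors started from fresh 2×2×2 mm fragments. At 40–130 mm³, tumors were randomized to weight-based daily oral gavage (10 ml/kg; 1.8% HP-β-CD, 5% acetic acid (10%), 0.5% Natrosol) or vehicle. Caliper measurement 3×/week, volume π/6×L×W². Expressed as cumulative treated/control volume ratio; one-way ANOVA with Dunnett's test.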
# A-431 [2] = experiment: Antitumor activity against human A-431 cells xenografted athymic NMRI-nu/nu female mouse as reduction in tumor volume at 75 mg/kg, po administered daily for 25 days relative to control; format: functional; settings: time 25 day; how it was run: as §1
# [3] = Inhibition of human EGFR L858R-T790M double mutant expressed in mouse BaF3 cells assessed as reduction in cell survival incubated for 48 hrs by WST assay
# [4] = Inhibition of human EGFR L747_P753del7insS-T790M mutant expressed in mouse BaF3 cells assessed as reduction in cell survival incubated for 48 hrs by WST assay
# [5] = Inhibition of human EGFR variant III deletion expressed in mouse BaF3 cells assessed as reduction in cell survival incubated for 48 hrs by WST assay
# [6] = Inhibition of human EGFR S752_I759del8 mutant expressed in mouse BaF3 cells assessed as reduction in cell survival incubated for 48 hrs by WST assay
# [7] = Inhibition of human EGFR S752_I759del8-T790M mutant expressed in mouse BaF3 cells assessed as reduction in cell survival incubated for 48 hrs by WST assay
smiles,measurement,setting,value
CS(=O)(=O)CCNCc1ccc(-c2ccc3ncnc(Nc4ccc(OCc5cccc(F)c5)c(Cl)c4)c3c2)o1 [LAPATINIB],T/C,A-431 [1],32%
COc1cc2ncnc(Nc3ccc(F)c(Cl)c3)c2cc1OCCCN1CCOCC1 [GEFITINIB],T/C,A-431 [2],46%
C#Cc1cccc(Nc2ncnc3cc(OCCOC)c(OCCOC)cc23)c1 [ERLOTINIB],IC50,[3],>10 µM
same,IC50,[4],>10 µM
same,IC50,[5],0.144 µM
same,IC50,[6],0.033 µM
same,IC50,[7],>10 µM
